What was measured:
[1] = test system: Junin virus; test: Antiviral activity against Junin virus IV4454 infected in african green monkey Vero cells assessed as reduction in virus yield after 48 hrs by plaque assay; assay type: functional, organism-based; settings: Mammarenavirus juninense
[2] = (§1) Cytotoxicity against african green monkey Vero cells after 48 hrs by MTT assay; assay type: cell-based, Chlorocebus sabaeus; settings: chlorocebus sabaeus, Vero cells
In short: (§2)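 Confluent Vero cultures were exposed to a range of compound concentrations, three wells per concentration, for 48 h at 37 °C. Viability was read by MTT at 595 nm. CC₅₀ is the concentration reducing MTT signal by 50% versus untreated controls. Mean of three determinations.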

[3] = Selectivity index, ratio of CC50 for african green monkey Vero cells to EC50 for Junin virus IV4454 infected in african green monkey Vero cells; assay type: toxicity, cell-based; settings: read-out: Selectivity Index
[4] = test system: Vero; test: as §1; assay type: cell-based, Chlorocebus sabaeus; settings: Chlorocebus sabaeus, Vero, 48 h; in short: as §2
[5] = test system: Junin virus; test: Antiviral activity against Junin virus IV4454 infected in african green monkey Vero cells assessed as reduction in virus yield treated for 1.5 hrs before viral infection measured by plaque assay relative to control; assay type: functional, organism-based; settings: Mammarenavirus juninense
[6] = test system: Junin virus; test: Antiviral activity against Junin virus IV4454 infected in african green monkey Vero cells assessed as reduction in virus yield at 50 to 200 uM treated for 1.5 hrs before viral infection measured by plaque assay relative to control; assay type: functional, Mammarenavirus juninense

CC(=O)O[C@@H]1[C@H]2OC(C)(C)O[C@H]2O[C@@H]1C(=O)c1cnc2sc(C(=O)c3ccccc3)cn12
EC50 [1]: 7.9 µM | CC50 at 48 h [2]: > 400 µM | selectivity ratio [3]: > 50.6

COC1[C@@H](C(=O)c2cnc3sc(C(=O)c4ccccc4)cn23)O[C@@H]2OC(C)(C)O[C@H]12 (single isomer, unassigned)
EC50 [1]: 18.5 µM | CC50 at 48 h [2]: > 400 µM | selectivity ratio [3]: > 21.6

CO[C@@H]1[C@H]2OC(C)(C)O[C@H]2O[C@@H]1C(=O)c1cnc2sc(C(=O)c3ccc(Cl)cc3)cn12
EC50 [1]: 0.8 µM | CC50 at 48 h [2]: 371 µM | selectivity ratio [3]: 464

CO[C@@H]1[C@H]2OC(C)(C)O[C@H]2O[C@@H]1C(=O)c1cn2cc(C(=O)c3ccc(Cl)cc3)nc2s1
EC50 [1]: 11.9 µM | CC50 at 48 h [2]: > 400 µM | selectivity ratio [3]: > 33.6

CC(=O)O[C@@H]1[C@H]2OC(C)(C)O[C@H]2O[C@@H]1C(=O)c1cnc2sc(C(=O)c3ccc(Br)cc3)cn12
EC50 [1]: 5.6 µM | CC50 at 48 h [2]: 139 µM | selectivity ratio [3]: 24.8

CC(=O)O[C@@H]1[C@H]2OC(C)(C)O[C@H]2O[C@@H]1C(=O)c1cnc2sc(C(=O)c3ccc(Cl)cc3)cn12
EC50 [1]: 7.5 µM | CC50 at 48 h [2]: 70 µM | selectivity ratio [3]: 9.3

CC(=O)O[C@@H]1[C@H]2OC(C)(C)O[C@H]2O[C@@H]1C(=O)c1cnc2sc(C(=O)c3ccc(F)cc3)cn12
EC50 [1]: 4.9 µM | CC50 at 48 h [2]: > 400 µM | selectivity ratio [3]: > 81.6

CO[C@@H]1[C@H]2OC(C)(C)O[C@H]2O[C@@H]1C(=O)c1cnc2sc(C(=O)c3ccc(F)cc3)cn12
EC50 [1]: 78.3 µM | CC50 at 48 h [2]: > 400 µM | selectivity ratio [3]: > 5.1

CO[C@@H]1[C@H]2OC(C)(C)O[C@H]2O[C@@H]1C(=O)c1cn2cc(C(=O)c3ccccc3)nc2s1
EC50 [1]: 12.3 µM | CC50 at 48 h [2]: > 400 µM | selectivity ratio [3]: > 32.5

CO[C@@H]1[C@H]2OC(C)(C)O[C@H]2O[C@@H]1C(=O)c1cn2cc(C(=O)c3ccc(F)cc3)nc2s1
EC50 [1]: 2.9 µM | CC50 at 48 h [2]: > 400 µM | selectivity ratio [3]: > 138

NC(=O)c1ncn([C@@H]2O[C@H](CO)[C@@H](O)[C@H]2O)n1 [RIBAVIRIN]
EC50 [1]: 18.5 µM | IC50 [4]: > 400 µM | selectivity ratio [3]: > 21.6

CO[C@@H]1[C@H]2OC(C)(C)O[C@H]2O[C@@H]1C(=O)c1cn2cc(C(=O)c3ccc(Br)cc3)nc2s1
EC50 [1]: 4.3 µM | CC50 at 48 h [2]: 351 µM | selectivity ratio [3]: 81.6

COC1[C@@H](C(=O)c2cnc3sc(C(=O)c4ccc(Br)cc4)cn23)O[C@@H]2OC(C)(C)O[C@H]12 (single isomer, unassigned)
inhibition [5]: Dose-dependent effect | fold change (FC) [6]: 15 | EC50 [1]: 1.1 µM | CC50 at 48 h [2]: 295 µM | selectivity ratio [3]: 268

Reference: ChEMBL document CHEMBL1649388, “Imidazo[2,1-b]thiazole carbohydrate derivatives: Synthesis and antiviral activity against Junin virus, agent of Argentine hemorrhagic fever” (Eur J Med Chem, 2011)
